Here are results for three molecules from ChEMBL document CHEMBL1128530, “Alpha- and beta-adrenoceptors: from the gene to the clinic. 1. Molecular biology and adrenoceptor subclassification” (J Med Chem, 1995).

The target in assay [1] is T1, Alpha-2C adrenergic receptor (Homo sapiens, UniProt P18825).
T1 sequence (P18825 whole entry): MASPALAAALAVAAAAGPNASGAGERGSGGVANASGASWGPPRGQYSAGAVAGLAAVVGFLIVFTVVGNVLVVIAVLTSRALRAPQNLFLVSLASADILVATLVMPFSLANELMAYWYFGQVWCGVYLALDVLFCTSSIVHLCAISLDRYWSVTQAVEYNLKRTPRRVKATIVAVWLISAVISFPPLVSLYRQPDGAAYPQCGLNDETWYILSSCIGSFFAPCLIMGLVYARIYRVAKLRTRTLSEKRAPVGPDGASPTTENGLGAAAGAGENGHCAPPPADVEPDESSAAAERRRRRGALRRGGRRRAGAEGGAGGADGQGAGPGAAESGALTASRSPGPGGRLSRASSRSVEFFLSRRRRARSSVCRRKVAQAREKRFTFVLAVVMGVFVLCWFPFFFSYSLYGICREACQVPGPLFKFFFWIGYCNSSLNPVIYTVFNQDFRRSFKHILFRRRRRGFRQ
In words: Binding affinity against Alpha-2C adrenergic receptor from human clones.

Assay [2] addresses T2, Alpha-2B adrenergic receptor (Homo sapiens, UniProt P18089).
T2 sequence (P18089 whole entry): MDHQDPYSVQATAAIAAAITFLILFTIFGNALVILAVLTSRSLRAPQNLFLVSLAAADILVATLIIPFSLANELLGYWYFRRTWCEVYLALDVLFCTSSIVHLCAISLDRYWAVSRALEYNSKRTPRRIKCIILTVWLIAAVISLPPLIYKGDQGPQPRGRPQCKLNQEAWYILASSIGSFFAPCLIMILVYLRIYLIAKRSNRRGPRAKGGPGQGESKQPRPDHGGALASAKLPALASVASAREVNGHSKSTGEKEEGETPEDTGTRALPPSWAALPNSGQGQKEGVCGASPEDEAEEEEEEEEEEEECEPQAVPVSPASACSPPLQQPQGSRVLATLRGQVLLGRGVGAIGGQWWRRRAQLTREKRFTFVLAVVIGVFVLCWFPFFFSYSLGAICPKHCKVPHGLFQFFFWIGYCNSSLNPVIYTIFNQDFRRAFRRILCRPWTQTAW
The experiment in a line: Binding affinity against Alpha-2B adrenergic receptor from human clones.

The target of assay [3] is T3, Alpha-1D adrenergic receptor (Rattus norvegicus, UniProt P23944).
T3 sequence (P23944 whole entry): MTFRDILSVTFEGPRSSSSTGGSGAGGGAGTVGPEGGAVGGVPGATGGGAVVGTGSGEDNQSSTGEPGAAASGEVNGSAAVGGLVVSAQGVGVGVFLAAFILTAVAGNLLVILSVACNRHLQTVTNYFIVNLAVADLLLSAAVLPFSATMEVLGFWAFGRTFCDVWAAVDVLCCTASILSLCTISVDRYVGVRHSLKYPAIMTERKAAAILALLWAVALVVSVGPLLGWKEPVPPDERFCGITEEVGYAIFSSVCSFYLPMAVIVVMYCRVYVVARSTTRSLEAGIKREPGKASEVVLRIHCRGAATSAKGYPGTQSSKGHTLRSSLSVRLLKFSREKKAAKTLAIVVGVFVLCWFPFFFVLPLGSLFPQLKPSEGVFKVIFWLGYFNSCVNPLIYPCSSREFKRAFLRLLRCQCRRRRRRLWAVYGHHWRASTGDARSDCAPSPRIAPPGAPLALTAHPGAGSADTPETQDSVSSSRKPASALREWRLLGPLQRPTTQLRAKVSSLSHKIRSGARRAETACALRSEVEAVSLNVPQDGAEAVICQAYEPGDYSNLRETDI
In words: Binding affinity against Alpha-1D adrenergic receptor, from rat clones.

Assay [4] has as its target T4, Alpha-2A adrenergic receptor (Homo sapiens, UniProt P08913).
T4 sequence (P08913 whole entry): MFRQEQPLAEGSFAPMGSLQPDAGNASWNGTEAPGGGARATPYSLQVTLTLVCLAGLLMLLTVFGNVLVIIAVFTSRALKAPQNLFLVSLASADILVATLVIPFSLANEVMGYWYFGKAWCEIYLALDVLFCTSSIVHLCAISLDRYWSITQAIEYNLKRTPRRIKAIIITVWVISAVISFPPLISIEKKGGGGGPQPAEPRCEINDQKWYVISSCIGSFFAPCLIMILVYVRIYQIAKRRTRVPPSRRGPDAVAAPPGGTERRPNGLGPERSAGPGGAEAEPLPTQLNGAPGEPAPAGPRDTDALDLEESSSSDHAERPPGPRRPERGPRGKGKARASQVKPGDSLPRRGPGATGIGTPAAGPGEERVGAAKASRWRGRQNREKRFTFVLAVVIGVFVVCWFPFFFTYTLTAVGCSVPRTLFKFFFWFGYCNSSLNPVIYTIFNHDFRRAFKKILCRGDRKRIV
The experiment in a line: The compound was tested for binding affinity against Alpha-2A adrenergic receptor from human clones. The method, boiled down: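 Human α2A-adrenoceptor clone expressed in CHO cells; radioligand binding read out as Ki (nM).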

For assay [5], the target named is T5, Alpha-1D adrenergic receptor (Homo sapiens, UniProt P25100).
T5 sequence (P25100 whole entry): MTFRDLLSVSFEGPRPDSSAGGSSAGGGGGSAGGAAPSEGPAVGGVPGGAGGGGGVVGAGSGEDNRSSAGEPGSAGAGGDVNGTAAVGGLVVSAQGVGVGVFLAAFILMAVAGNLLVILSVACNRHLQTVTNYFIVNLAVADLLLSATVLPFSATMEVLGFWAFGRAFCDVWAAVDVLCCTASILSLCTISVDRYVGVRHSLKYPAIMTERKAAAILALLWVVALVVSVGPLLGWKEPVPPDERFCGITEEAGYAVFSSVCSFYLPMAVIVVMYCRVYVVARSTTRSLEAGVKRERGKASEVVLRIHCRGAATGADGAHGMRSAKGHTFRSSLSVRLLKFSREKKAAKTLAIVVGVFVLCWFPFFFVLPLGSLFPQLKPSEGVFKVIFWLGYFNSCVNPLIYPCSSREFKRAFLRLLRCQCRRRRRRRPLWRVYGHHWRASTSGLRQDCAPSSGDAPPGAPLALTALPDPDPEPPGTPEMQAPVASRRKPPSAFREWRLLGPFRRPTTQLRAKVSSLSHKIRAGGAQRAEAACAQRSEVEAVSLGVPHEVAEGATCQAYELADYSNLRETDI
The experiment in a line: Binding affinity against Alpha-1D adrenergic receptor, from human clones.

Molecules are shown by their SMILES.

A word on the Ki: it is the equilibrium dissociation constant of an inhibitor or competing ligand from its target. A higher Ki goes with lower affinity. As to `COc1cccc(OC)c1OCCNCC1COc2ccccc2O1` (stereo not drawn), the values for the Ki in assay [1], in assay [2] and in assay [3] were 0.8 nM, 28 nM and 1.2 nM, respectively.

Regarding `COc1ccccc1N1CCN(CCCNc2c(C)c(=O)n(C)c(=O)n2C)CC1`, the inhibition constant (Ki) worked out at 612 nM in assay [4]; 131 nM in assay [1]; 406 nM in assay [2]; 186 nM in assay [3]; 21 nM in assay [5].

For `O=C(NC1CCN(CCc2c[nH]c3ccccc23)CC1)c1ccccc1` [INDORAMIN], the Ki in assay [4] turned out to be 2240 nM; in assay [1], 476 nM; in assay [2] it was 528 nM; in assay [3], 611 nM; in assay [5], 110 nM.
